# Measured values as given in ChEMBL document CHEMBL3399918, “In vitro radical scavenging and cytotoxic activities of novel hybrid selenocarbamates” (Bioorg Med Chem, 2015).
# Experiments:
# [1] = Antioxidant activity assessed as ABTS radical scavenging activity by measuring Trolox equivalent antioxidant capacity after 6 mins; type: physicochemical; conditions: 0.1 h
# Procedure, shortened: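 ABTS dissolved in deionized water at 1 mg/mL, oxidised to radical cation with potassium persulfate (2.45 mM final), kept overnight at room temperature in dark, then diluted with 50% ethanol to A741 = 0.700 ± 0.02. Compound (1 mg/mL ethanol stock) added 1:10 (0.1 mg/mL); A741 decrease read after 6 min against 50% ethanol blank. Trolox positive control; quadruplicate; TEAC from calibration curve.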
# [2] = system: HT-29; test: Cytotoxicity against human HT-29 cells after 72 hrs by MTT assay; type: functional; conditions: HT-29, 72 h
# Procedure, shortened: (§1)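 CCRF-CEM, HT-29, PC-3 and HTB-54 cells grown in RPMI 1640 with 10% foetal calf serum, 2 mM L-glutamine, penicillin/streptomycin, 10 mM HEPES (pH 7.4). Five concentrations, 0.01–100 μM, 72 h at 37 °C, 5% CO2; MTT read-out. GI50, TGI and LC50 versus untreated controls; at least 3 independent experiments in quadruplicate.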
# [3] = system: CCRF-CEM; test: Cytotoxicity against human CCRF-CEM cells after 72 hrs by MTT assay; type: functional; procedure, shortened: as §1
# [4] = system: MCF7; test: Cytotoxicity against human MCF7 cells after 72 hrs by MTT assay; type: functional; conditions: MCF7, 72 h; for CC50: read-out: LC50 (the source's name)
# Procedure, shortened: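 MCF-7 cells grown in EMEM with 10% foetal calf serum, 2 mM L-glutamine, 100 units/mL penicillin, 100 µg/mL streptomycin. Exposed to five concentrations between 0.01 and 100 μM for 72 h, 37 °C, humidified 5% CO2; MTT read-out. GI50, TGI, LC50 relative to untreated controls; ≥3 independent experiments in quadruplicate.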
# [5] = Cytotoxicity against human BEAS2B cells after 72 hrs by MTT assay; type: cell-based, BEAS-2B; conditions: for GI50 at 72 h: BEAS2B cells; for LC50 / TGI: beas-2b, 72 h
# Procedure, shortened: (§2)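 Non-malignant lines: 184B5 (normal breast) in Hams F-12/DMEM (50:50) with published supplements; BEAS-2B (bronchial epithelium) in Hams F-12/DMEM (50:50) with 10% foetal calf serum, 2 mM L-glutamine, penicillin/streptomycin. Compounds at five concentrations, 0.01–100 μM, 72 h, 37 °C, 5% CO2; MTT read-out. GI50, TGI, LC50 relative to untreated controls; ≥3 independent experiments in quadruplicate.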
# [6] = Cytotoxicity against human 184B5 cells after 72 hrs by MTT assay; type: cell-based; conditions: for GI50 at 72 h: 184B5 cells; for LC50 / TGI: 184b5, 72 h; procedure, shortened: as §2
# [7] = Cytotoxicity against human PC3 cells after 72 hrs by MTT assay; type: functional; conditions: PC-3, 72 h; procedure, shortened: as §1
# [8] = Cytotoxicity against human HTB-54 cells after 72 hrs by MTT assay; type: functional; conditions: HTB-54, 72 h; for CC50: read-out: LC50 (the source's name); procedure, shortened: as §1
# [9] = Antioxidant activity assessed as DPPH radical scavenging activity at 0.5 mg/ml after 180 mins; type: physicochemical; conditions: 3 h
# Procedure, shortened: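 Compounds in absolute ethanol, serially diluted from 1 mg/mL, mixed 1:1 with […] in ethanol. Final range 0.016–0.5 mg/mL, 6 concentrations. Incubated at 37 °C in the dark, with decolourisation followed at 517 nm at several time intervals. % scavenged = (A vehicle control − A sample)/A control × 100. Quadruplicate; mean ± SD.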
# [10] = Antioxidant activity assessed as ABTS radical scavenging activity at 0.1 mg/ml after 6 mins; type: physicochemical; conditions: 0.1 h
# Procedure, shortened: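 Diluted with 50% ethanol to A741 0.700 ± 0.02. A741 decrease read after 6 min against a 50% ethanol blank. % scavenged relative to a vehicle-plus-radical control. Quadruplicate.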
SMILES,GI50 [2],LC50 [2],TGI [2],GI50 [3],LC50 [3],TGI [3],GI50 [4],TGI [4],CC50 [4],GI50 at 72 h [5],LC50 [5],TGI [5],GI50 at 72 h [6],LC50 [6],TGI [6],GI50 [7],LC50 (concentration causing 50% net cell kill) [7],TGI [7],GI50 [8],TGI [8],also measured
CC(C)COC(=O)Nc1ccc([Se]C#N)cc1,8.1 µM,63.7 µM,31.3 µM,9.3 µM,68.7 µM,38.3 µM,18.1 µM,45.5 µM,73 µM,26.9 µM,72.1 µM,49.5 µM,5.8 µM,60.9 µM,21.6 µM,21.6 µM,73 µM,47.3 µM,27.1 µM,51.2 µM,Activity [1]: 5.09 µg/µL; CC50 [8]: 75.4 µM; inhibition (INH) [9]: 27.1%
N#C[Se]c1ccc(NC(=O)OCC2c3ccccc3-c3ccccc32)cc1,15.5 µM,70.2 µM,42.8 µM,7.5 µM,66.7 µM,34.2 µM,7.6 µM,34.6 µM,67 µM,7.9 µM,68.2 µM,38.4 µM,5.5 µM,62.5 µM,25.8 µM,2 µM,70 µM,34.3 µM,23.8 µM,48.4 µM,Activity [1]: 7.02 µg/µL; CC50 [8]: 73 µM; inhibition (INH) [9]: > 25%
N#C[Se]c1ccc(NC(=O)Oc2ccc(Cl)cc2)cc1,11.8 µM,68.7 µM,40.3 µM,18.3 µM,71.8 µM,45.1 µM,6 µM,26.3 µM,63.6 µM,9.3 µM,68.7 µM,38 µM,5.6 µM,59.8 µM,19.9 µM,6.4 µM,57.9 µM,18.7 µM,13.8 µM,41.4 µM,inhibition (INH) [10]: > 25%; Activity [1]: 37.6 µg/µL; CC50 [8]: 69 µM
N#C[Se]c1ccc(NC(=O)OCc2ccccc2)cc1,13.3 µM,69.1 µM,41.2 µM,23.2 µM,73.7 µM,48.4 µM,8.7 µM,38.8 µM,68.9 µM,0.1 µM,66.6 µM,34.4 µM,5 µM,60.7 µM,21.9 µM,3.7 µM,62.5 µM,27.8 µM,27.6 µM,50.8 µM,Activity [1]: 6.74 µg/µL; CC50 [8]: 74 µM; inhibition (INH) [9]: 3.7%
CCCOC(=O)Nc1ccc([Se][Se]c2ccc(NC(=O)OCCC)cc2)cc1,18.3 µM,76.1 µM,47.2 µM,4.3 µM,49.1 µM,8.8 µM,31.7 µM,55.8 µM,80 µM,14.4 µM,72.2 µM,43.3 µM,7.2 µM,62 µM,24.5 µM,18.4 µM,71.5 µM,45 µM,48.5 µM,68.4 µM,inhibition (INH) [10]: 22.5%; Activity [1]: 14.5 µg/µL; CC50 [8]: 88.3 µM; inhibition (INH) [9]: 52.4%
O=C(Nc1ccc([Se][Se]c2ccc(NC(=O)OCc3ccccc3)cc2)cc1)OCc1ccccc1,1.8 µM,69 µM,35.4 µM,6.4 µM,67.9 µM,34.6 µM,5.2 µM,38.6 µM,74.5 µM,0.01 µM,58.5 µM,17.3 µM,0.1 µM,36.2 µM,5.8 µM,0.1 µM,70.4 µM,33.5 µM,23.8 µM,50.9 µM,CC50 [8]: 78 µM; inhibition (INH) [9]: 7.4%
CCCCCCOC(=O)Nc1ccc([Se][Se]c2ccc(NC(=O)OCCCCCC)cc2)cc1,11 µM,74.2 µM,42.6 µM,6.2 µM,67.3 µM,34.4 µM,15.8 µM,52.9 µM,89.9 µM,0.01 µM,51.8 µM,6.9 µM,4.6 µM,53.4 µM,9.8 µM,0.6 µM,66.7 µM,25.7 µM,31 µM,54.3 µM,CC50 [8]: 77.2 µM; inhibition (INH) [9]: < 16%
N#C[Se]c1ccc(NC(=O)Oc2ccc(F)cc2)cc1,8.8 µM,66.5 µM,37.6 µM,12.6 µM,71.1 µM,41.9 µM,8.3 µM,33.3 µM,65.7 µM,19.8 µM,71.4 µM,45.6 µM,6.9 µM,64.4 µM,29.5 µM,11.8 µM,69 µM,40.4 µM,25 µM,48.4 µM,inhibition (INH) [10]: > 25%; Activity [1]: 20.8 µg/µL; CC50 [8]: 71.9 µM
Cc1ccc(OC(=O)Nc2ccc([Se][Se]c3ccc(NC(=O)Oc4ccc(C)cc4)cc3)cc2)cc1,7.9 µM,70.9 µM,39.4 µM,21.4 µM,75.6 µM,48.5 µM,6.9 µM,37.7 µM,74 µM,0.7 µM,61.8 µM,19.2 µM,3.5 µM,37.2 µM,7.6 µM,4.4 µM,64.8 µM,28.2 µM,24.9 µM,57 µM,CC50 [8]: 89.1 µM; inhibition (INH) [9]: > 50%
CCCCCCOC(=O)Nc1ccc([Se]C#N)cc1,10.7 µM,69.9 µM,40.3 µM,19.7 µM,72.7 µM,46.2 µM,6.6 µM,30.5 µM,63.9 µM,2.8 µM,68 µM,35.9 µM,4.6 µM,60.1 µM,20 µM,17.3 µM,72 µM,44.6 µM,23.6 µM,48.5 µM,CC50 [8]: 73 µM; inhibition (INH) [9]: > 25%
O=C(Nc1ccc([Se][Se]c2ccc(NC(=O)Oc3ccccc3)cc2)cc1)Oc1ccccc1,13 µM,70.2 µM,41.6 µM,22.4 µM,73.7 µM,48.1 µM,8 µM,36.7 µM,69 µM,1.4 µM,50.7 µM,8.6 µM,4.5 µM,48.9 µM,9 µM,5.3 µM,62.9 µM,27.2 µM,22.7 µM,56.2 µM,CC50 [8]: 89.8 µM; inhibition (INH) [9]: 66.9%
